Measurements taken from ChEMBL document CHEMBL4229417, “Design and synthesis of alkyl substituted pyridino[2,3-D]pyrimidine compounds as PI3Kα/mTOR dual inhibitors with improved pharmacokinetic properties and potent in vivo antitumor activity” (Bioorg Med Chem, 2018).
Calls of active or inactive are those of the source. The calls are words filed in the database; no cut-off is given here.

Columns and labels:
[1] = biological target: T1, Phosphatidylinositol 4,5-bisphosphate 3-kinase catalytic subunit alpha isoform (Homo sapiens, UniProt P42336); assay: Inhibition of PI3Kalpha (unknown origin) using PIP2 as substrate measured after 1 hr by Kinase-Glo luminescent assay
T1 sequence (P42336 whole entry, canonical isoform): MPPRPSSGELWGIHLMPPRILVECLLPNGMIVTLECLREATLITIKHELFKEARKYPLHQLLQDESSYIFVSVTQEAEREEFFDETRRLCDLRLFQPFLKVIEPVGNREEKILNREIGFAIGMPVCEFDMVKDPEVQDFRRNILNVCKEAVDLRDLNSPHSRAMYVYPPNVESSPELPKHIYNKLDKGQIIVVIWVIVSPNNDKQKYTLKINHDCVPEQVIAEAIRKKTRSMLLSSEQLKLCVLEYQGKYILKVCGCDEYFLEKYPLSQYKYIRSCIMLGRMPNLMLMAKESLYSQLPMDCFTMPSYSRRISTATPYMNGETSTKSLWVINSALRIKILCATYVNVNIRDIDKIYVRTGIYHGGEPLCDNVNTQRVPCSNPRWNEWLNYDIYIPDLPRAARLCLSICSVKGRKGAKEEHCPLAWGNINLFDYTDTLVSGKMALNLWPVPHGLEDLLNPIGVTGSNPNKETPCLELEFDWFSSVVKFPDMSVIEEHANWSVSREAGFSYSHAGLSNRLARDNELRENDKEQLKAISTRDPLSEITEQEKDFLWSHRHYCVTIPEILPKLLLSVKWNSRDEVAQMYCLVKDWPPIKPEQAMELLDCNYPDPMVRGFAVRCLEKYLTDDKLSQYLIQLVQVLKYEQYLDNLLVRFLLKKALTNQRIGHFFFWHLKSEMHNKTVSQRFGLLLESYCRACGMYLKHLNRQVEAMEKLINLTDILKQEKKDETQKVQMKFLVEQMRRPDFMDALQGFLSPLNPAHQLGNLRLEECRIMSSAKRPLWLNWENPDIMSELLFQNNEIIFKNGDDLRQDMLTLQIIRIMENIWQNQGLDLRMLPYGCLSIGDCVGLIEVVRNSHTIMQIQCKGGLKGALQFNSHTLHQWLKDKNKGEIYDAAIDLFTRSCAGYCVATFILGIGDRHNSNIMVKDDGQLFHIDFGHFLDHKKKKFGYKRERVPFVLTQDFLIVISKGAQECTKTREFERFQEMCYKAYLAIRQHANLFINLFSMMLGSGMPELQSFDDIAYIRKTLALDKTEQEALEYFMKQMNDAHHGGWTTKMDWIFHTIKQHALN

[2] = biological target: T2, Serine/threonine-protein kinase mTOR (Homo sapiens, UniProt P42345); assay: Inhibition of mTOR (unknown origin) using ULight-4E-BP1 peptide substrate measured after 1 hr by Lance Ultra assay
Method in brief: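 mTOR (10 nM final) was reacted with ULight-4E-BP1 peptide (50 nM final) and ATP in kinase buffer for 1 h at room temperature.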

MCF7 = assay: Antiproliferative activity against human MCF7 cells assessed as reduction in cell viability after 48 hrs by CCK8 assay; assay type: functional, cell-based; conditions: MCF7, 48 h
Method in brief: (§1)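 Cells were seeded at 5000/well and grown 24 h at 37 °C, 5% CO2. They were then exposed 48 h to compound diluted from DMSO into medium (final DMSO <0.4%). CCK-8 was added for 1 h and absorbance read at 540 nm. IC50 came from the viability vs concentration (nM) curve, in triplicate.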

U-87 MG [3] = assay: Antiproliferative activity against human U87MG cells assessed as reduction in cell viability after 48 hrs by CCK8 assay; assay type: functional, cell-based, U-87MG ATCC; method in brief: as §1
PC-3 = assay: Antiproliferative activity against human PC3 cells assessed as reduction in cell viability after 48 hrs by CCK8 assay; assay type: functional, cell-based; conditions: PC-3, 48 h; method in brief: as §1
SK-OV-3 [4] = assay: Antiproliferative activity against human SKOV3 cells assessed as reduction in cell viability after 48 hrs by CCK8 assay; assay type: functional, cell-based; conditions: SK-OV-3, 48 h; method in brief: as §1
[5] = Mean residence time in Beagle dog at 1 mg/kg, po administered as single dose via gavage; assay type: ADME, organism-based, Canis lupus familiaris; conditions: in vivo
Method in brief: (§2)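 Three male Beagle dogs (9–10 months, 9–10 kg) given 1 mg/kg by oral gavage as a solution in physiological saline with 5% DMSO. Blood was drawn at 0.25–24 h and spun within 1 h (1000 × g, 4 °C, 15 min). Plasma was stored at -20 °C. t1/2 and AUC0–24 were obtained by model-independent analysis, and Cmax and MRT directly from the plasma concentration–time data.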

[6] = Cmax in Beagle dog at 1 mg/kg, po administered as single dose via gavage; assay type: ADME, organism-based, Canis lupus familiaris; parameters: dose 1 mg/kg, route oral; conditions: in vivo; method in brief: as §2
[7] = Unbound clearance in pooled human liver microsomes at 50 uM pretreated for 5 mins followed by NADPH addition and measured after 120 mins by HPLC analysis; assay type: ADME, microsome; conditions: 2 h
Method in brief: (§3)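 Pooled adult male and female human liver microsomes at 1 mg/mL in 0.1 M Tris-HCl pH 7.4, with test compound at 50 μM final. Mixtures were preincubated 5 min at 37 °C, then started with NADPH regenerating system. Reactions were stopped at 120 min with cold methanol, centrifuged, and analysed by HPLC.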

[8] = Half life in pooled human liver microsomes at 50 uM pretreated for 5 mins followed by NADPH addition and measured after 120 mins by HPLC analysis; assay type: ADME, microsome; method in brief: as §3
[9] = Half life in Beagle dog at 1 mg/kg, po administered as single dose via gavage; assay type: ADME, organism-based, Canis lupus familiaris; conditions: in vivo; method in brief: as §2
U-87 MG [10] = assay: Antitumor activity against human U87MG cells xenografted in Balb/c mouse assessed as tumor growth inhibition at 10 mg/kg, ig administered daily for 10 days relative to control; assay type: functional, U-87MG ATCC; conditions: po, 240 h, read-out: TGI
Method in brief: (§4)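 Female BALB/c nude mice (6–7 weeks, 16–20 g, SPF, 5 groups of 5) were implanted subcutaneously with 5×10^6 U87MG cells. At 100–150 mm³ they were randomized and dosed intragastrically once daily for 10 days. Body weight was recorded twice every 3 days. Tumor volume was taken as V = 1/2ab² (a length, b width).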

[11] = AUC (0 to 24 hrs) in Beagle dog at 1 mg/kg, po administered as single dose via gavage; assay type: ADME, organism-based, Canis lupus familiaris; parameters: time < 24 hr, dose 1 mg/kg, route oral; conditions: in vivo; method in brief: as §2
U-87 MG [12] = assay: Antitumor activity against human U87MG cells xenografted in Balb/c mouse assessed as tumor growth inhibition at 30 mg/kg, ig administered daily for 10 days relative to control; assay type: functional, U-87MG ATCC; conditions: po, 240 h, read-out: TGI; method in brief: as §4
Mus musculus = assay: Toxicity in Balb/c mouse xenografted with human U87MG cells assessed as body weight loss at 3 to 30 mg/kg, ig administered daily for 10 days measured twice every 3 days during compound dosing; assay type: organism-based; conditions: in vivo, po; method in brief: as §4
[13] = biological target: T1, Phosphatidylinositol 4,5-bisphosphate 3-kinase catalytic subunit alpha isoform; assay: Inhibition of PI3Kalpha in human U87MG cells assessed as reduction in S6 phosphorylation at Ser235/236 after 24 hrs by Western blot analysis; assay type: cell-based
Method in brief: (§5)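 U87MG cells were treated at indicated concentrations for 24 h at 37 °C, then lysed in RIPA with protease/phosphatase inhibitors and 1 mM PMSF. Lysates were run on SDS–PAGE and PVDF blots probed overnight at 4 °C for AKT, pAKT Ser473, pAKT Thr308, S6RP and pS6RP Ser235/236. HRP secondary was used with chemiluminescent detection.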

U-87 MG [14] = assay: Antitumor activity against human U87MG cells xenografted in Balb/c mouse assessed as tumor growth inhibition at 3 mg/kg, ig administered daily for 10 days relative to control; assay type: functional, U-87MG ATCC; conditions: po, 240 h, read-out: TGI; method in brief: as §4
[15] = biological target: T2, Serine/threonine-protein kinase mTOR; assay: Potency index, ratio of AZD8055 IC50 to test compound IC50 for mTOR (unknown origin)
U-87 MG [16] = assay: Antitumor activity against human U87MG cells xenografted in ig dosed Balb/c mouse assessed as tumor growth inhibition administered daily for 10 days; assay type: functional, organism-based; conditions: U-87MG ATCC; method in brief: as §4
[17] = biological target: T1, Phosphatidylinositol 4,5-bisphosphate 3-kinase catalytic subunit alpha isoform; assay: Inhibition of PI3Kalpha in human U87MG cells assessed as reduction in AKT phosphorylation at S473 residue at 20 to 200 nM after 24 hrs by Western blot analysis relative to control; assay type: cell-based; method in brief: as §5
[18] = biological target: T1, Phosphatidylinositol 4,5-bisphosphate 3-kinase catalytic subunit alpha isoform; assay: Potency index, ratio of AZD8055 IC50 to test compound IC50 for PI3Kalpha (unknown origin)
[19] = biological target: T1, Phosphatidylinositol 4,5-bisphosphate 3-kinase catalytic subunit alpha isoform; assay: Inhibition of PI3Kalpha in human U87MG cells assessed as reduction in AKT phosphorylation at S473 residue at 2 nM after 24 hrs by Western blot analysis relative to control; assay type: cell-based; method in brief: as §5
[20] = biological target: T1, Phosphatidylinositol 4,5-bisphosphate 3-kinase catalytic subunit alpha isoform; assay: Inhibition of PI3Kalpha in human U87MG cells assessed as reduction in AKT phosphorylation at T308 residue at 2 nM after 24 hrs by Western blot analysis relative to control; assay type: cell-based; method in brief: as §5
SK-OV-3 [21] = assay: Potency index, ratio of AZD8055 IC50 to test compound IC50 for human SKOV3 cells; assay type: functional
[22] = biological target: T1, Phosphatidylinositol 4,5-bisphosphate 3-kinase catalytic subunit alpha isoform; assay: Inhibition of PI3Kalpha in human U87MG cells assessed as reduction in AKT phosphorylation at T308 residue at 20 to 200 nM after 24 hrs by Western blot analysis relative to control; assay type: cell-based; method in brief: as §5

SMILES	IC50 [1]	IC50 [2]	IC50 (MCF7)	IC50 (U-87 MG [3])	IC50 (PC-3)	IC50 (SK-OV-3 [4])	also measured
COc1ccc(-c2ccc3c(N4CCOCC4)nc(C#N)nc3n2)cc1CO	2600 nM	32 nM	> 1000 nM	920 nM	> 1000 nM	660 nM	
COc1ccc(-c2ccc3c(N4CCOCC4)nc(C(N)=O)nc3n2)cc1CO	3200 nM	48 nM	> 1000 nM	821 nM	> 1000 nM	640 nM	
COc1ccc(-c2ccc3c(N4CCOCC4)nc(CS(C)(=O)=O)nc3n2)cc1CO	> 10000 nM	> 500 nM	> 1000 nM	> 1000 nM	> 1000 nM	> 1000 nM	
COc1ccc(-c2ccc3c(N4CCOCC4)nc(CN)nc3n2)cc1CO	> 10000 nM	146 nM	> 1000 nM	> 1000 nM	> 1000 nM	> 1000 nM	
COc1ccc(-c2ccc3c(N4CCOC[C@@H]4C)nc(C4CCOCC4)nc3n2)cc1CO	> 10000 nM	53 nM	443 nM	94.2 nM	476 nM	118 nM	
COc1ccc(-c2ccc3c(N4CCOCC4)nc(C(CO)CO)nc3n2)cc1CO	> 10000 nM	> 500 nM	> 1000 nM	> 1000 nM	> 1000 nM	> 1000 nM	

Stronger by IC50 (MCF7), values ahead:

IC50 [1]	IC50 [2]	IC50 (MCF7)	IC50 (U-87 MG [3])	IC50 (PC-3)	IC50 (SK-OV-3 [4])	SMILES	also measured
> 10000 nM	95 nM	77.3 nM	91.9 nM	66 nM	49.1 nM	COc1ccc(-c2ccc3c(N4CCOC[C@@H]4C)nc(C)nc3n2)cc1CO	
> 10000 nM	29 nM	72 nM	89.2 nM	163 nM	52.4 nM	COc1ccc(-c2ccc3c(N4CCOC[C@@H]4C)nc(CC(OC)OC)nc3n2)cc1CO	
3000 nM	10 nM	54 nM	33.8 nM	155 nM	44.7 nM	COc1ccc(-c2ccc3c(N4CCOC[C@@H]4C)nc(C(C)C)nc3n2)cc1CO	
		27 nM	21.2 nM	36.7 nM	55 nM	COc1ccc(-c2ccc3c(N4CCOC[C@@H]4C)nc(N4CCOC[C@@H]4C)nc3n2)cc1CO [AZD-8055]	MRT [5]: 3.1 h; Cmax [6]: 228 ng/mL; CL free [7]: 28.6 µL/min/mg; half-life at 50 µM [8]: 0.35 h; half-life [9]: 4.5 h; inhibition in vivo at 10 mg/kg (U-87 MG [10]): 59%; AUC(0-t) at 24 h [11]: 787 ng·h/mL
> 10000 nM	88 nM	186 nM	90.3 nM	66.6 nM	54.5 nM	COc1ccc(-c2ccc3c(N4CCOCC4)nc(CC#N)nc3n2)cc1CO	
400 nM	2 nM	6 nM	3.2 nM	23 nM	7 nM	COc1ccc(-c2ccc3c(N4CCOC[C@@H]4C)nc(C(C)(C)C)nc3n2)cc1CO	inhibition in vivo at 30 mg/kg (U-87 MG [12]): 83%; MRT [5]: 4.3 h; Activity (Mus musculus): Non-Toxic; Cmax [6]: 288 ng/mL; CL free [7]: 28.1 µL/min/mg; half-life at 50 µM [8]: 0.515 h; inhibition [13]: Dose-dependent effect; inhibition in vivo at 3 mg/kg (U-87 MG [14]): 28%; Ratio IC50 [15]: 4; TGI (U-87 MG [16]): Dose-dependent effect; half-life [9]: 5.4 h; inhibition [17]: 100%; Ratio IC50 [18]: 10; inhibition in vivo at 10 mg/kg (U-87 MG [10]): 64%; inhibition [19]: Active; inhibition [20]: Active; Ratio IC50 (SK-OV-3 [21]): 8; inhibition [22]: 100%; AUC(0-t) at 24 h [11]: 857 ng·h/mL
> 10000 nM	30 nM	225 nM	85.5 nM	212 nM	125 nM	COc1ccc(-c2ccc3c(N4CCOC[C@@H]4C)nc(C4=CCOCC4)nc3n2)cc1CO	
1300 nM	72 nM	31 nM	32.5 nM	110 nM	58.6 nM	CNC(=O)c1cccc(-c2ccc3c(N4CCOC[C@@H]4C)nc(C(C)(C)C)nc3n2)c1	
